Data: ChEMBL document CHEMBL4765336, “Discovery of coumarin derivatives as potent and selective cyclin-dependent kinase 9 (CDK9) inhibitors with high antitumour activity” (Eur J Med Chem, 2020)

Experiments:
[1] = Toxicity in BALB/c nude mouse xenografted with human MV4-11 cells assessed as mortality at 40 mg/kg, iv administered once daily for 21 days and measured 2 or 3 times per week; format: organism-based; conditions: in vivo, 504 h, time 21 day
Method in brief: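 Female BALB/c nude mice, six weeks old, with subcutaneous right-flank MV4-11 xenografts (5 million cells in PBS mixed 1:1 with Matrigel). Daily intravenous dosing started at tumour size 150–200 mm³, 6 mice per group, for 21 consecutive days. Vehicle was dimethylacetamide 20%/polyoxyethylated castor oil 40%/anhydrous ethanol 40%. Body weight was recorded two or three times weekly, and mortality was monitored throughout treatment.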

[2] = target: Cyclin-dependent kinase 7/ cyclin H (Homo sapiens, UniProt P50613); assay: Inhibition of CDK7/Cyclin H (unknown origin) preincubated for 20 mins followed by ATP addition and measured after 120 mins in presence of [33P-gamma] ATP by hotspot kinase assay; format: protein-complex assay
Chain of Cyclin-dependent kinase 7/ cyclin H (P51946 whole entry): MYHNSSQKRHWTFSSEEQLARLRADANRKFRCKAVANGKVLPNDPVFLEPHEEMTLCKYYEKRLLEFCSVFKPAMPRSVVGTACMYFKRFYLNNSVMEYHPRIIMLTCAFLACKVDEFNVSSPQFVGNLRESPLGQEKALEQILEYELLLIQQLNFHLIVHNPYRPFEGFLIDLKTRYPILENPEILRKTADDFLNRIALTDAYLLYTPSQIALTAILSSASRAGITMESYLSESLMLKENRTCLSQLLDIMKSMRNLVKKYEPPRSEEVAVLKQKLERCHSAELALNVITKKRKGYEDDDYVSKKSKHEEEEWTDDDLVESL
Chain of Cyclin-dependent kinase 7/ cyclin H (P50613 whole entry): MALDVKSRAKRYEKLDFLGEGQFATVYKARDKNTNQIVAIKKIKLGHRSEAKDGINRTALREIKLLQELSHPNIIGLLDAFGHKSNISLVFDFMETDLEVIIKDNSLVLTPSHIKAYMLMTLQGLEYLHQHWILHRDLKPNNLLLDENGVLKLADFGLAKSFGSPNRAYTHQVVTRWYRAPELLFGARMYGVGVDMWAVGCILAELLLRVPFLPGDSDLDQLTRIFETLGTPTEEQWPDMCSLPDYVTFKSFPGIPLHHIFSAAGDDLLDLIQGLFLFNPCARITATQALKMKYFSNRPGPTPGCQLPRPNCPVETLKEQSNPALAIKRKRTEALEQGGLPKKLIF
Method in brief: (§1)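 Radiometric filter-binding assay: kinase and substrate in 20 mM Hepes pH 7.5, 10 mM MgCl2, 1 mM EGTA, 0.02% Brij35, 0.02 mg/mL BSA, 0.1 mM Na3VO4, 2 mM DTT, 1% DMSO. Compound (top 1/10/27 μM, 3-fold serial dilutions) preincubated 20 min at 25 °C. ATP plus [γ-33P]ATP added to 10 μM final, reacted 120 min at 25 °C. IC50 from curve fit, duplicate mean.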

NCI-N87 = assay: Antiproliferative activity against human NCI-N87 cells assessed as inhibition of cell growth incubated for 72 hrs by Celltiter-Glo luminescent assay; format: functional, cell-based; conditions: NCI-N87, 72 h
Method in brief: (§2)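 Cells seeded in growth medium and held overnight at 37 °C; medium-only wells served as background. DMSO stocks were diluted in medium to 3× final and added; cells incubated 72 h at 37 °C, 5% CO2. Viability read by CellTiter-Glo luminescence after 60 min at room temperature. IC50 from curve fit, mean of duplicate.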

CDK2/Cyclin A2 = CDK2/Cyclin A2 (Homo sapiens, UniProt P24941); assay: Inhibition of CDK2/Cyclin A (unknown origin) preincubated for 20 mins followed by ATP addition and measured after 120 mins in presence of [33P-gamma] ATP by hotspot kinase assay; format: protein-complex assay; method in brief: as §1
NCI-H460 = assay: Antiproliferative activity against human NCI-H460 cells assessed as inhibition of cell growth incubated for 72 hrs by Celltiter-Glo luminescent assay; format: functional, cell-based; conditions: NCI-H460, 72 h; method in brief: as §2
[3] = target: Glycogen synthase kinase-3 (Homo sapiens) (UniProt P49840+P49841); assay: Inhibition of GSK3alpha/beta (unknown origin) assessed as enzyme activity at 1 uM preincubated for 20 mins followed by ATP addition and measured after 120 mins in presence of [33P-gamma] ATP by hotspot kinase assay relative to control; format: protein assay; set-up: scale not given: the % may be the effect or the level left; conditions: time 140.0 min
Chain of Glycogen synthase kinase-3 (Homo sapiens) (P49840 whole entry, looked up): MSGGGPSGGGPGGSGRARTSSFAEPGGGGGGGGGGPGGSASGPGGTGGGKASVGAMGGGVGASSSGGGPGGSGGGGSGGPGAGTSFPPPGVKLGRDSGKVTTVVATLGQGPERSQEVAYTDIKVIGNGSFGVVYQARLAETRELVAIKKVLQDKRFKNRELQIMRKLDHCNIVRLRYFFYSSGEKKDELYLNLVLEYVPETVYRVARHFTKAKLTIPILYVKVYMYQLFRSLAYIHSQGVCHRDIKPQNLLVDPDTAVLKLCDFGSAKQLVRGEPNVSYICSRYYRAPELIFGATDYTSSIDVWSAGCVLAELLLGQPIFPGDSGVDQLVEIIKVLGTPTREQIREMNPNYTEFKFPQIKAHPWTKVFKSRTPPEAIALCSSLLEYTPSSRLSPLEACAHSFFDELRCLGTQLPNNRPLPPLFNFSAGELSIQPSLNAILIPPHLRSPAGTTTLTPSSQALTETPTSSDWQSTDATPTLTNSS
Chain of Glycogen synthase kinase-3 (Homo sapiens) (P49841 whole entry, looked up): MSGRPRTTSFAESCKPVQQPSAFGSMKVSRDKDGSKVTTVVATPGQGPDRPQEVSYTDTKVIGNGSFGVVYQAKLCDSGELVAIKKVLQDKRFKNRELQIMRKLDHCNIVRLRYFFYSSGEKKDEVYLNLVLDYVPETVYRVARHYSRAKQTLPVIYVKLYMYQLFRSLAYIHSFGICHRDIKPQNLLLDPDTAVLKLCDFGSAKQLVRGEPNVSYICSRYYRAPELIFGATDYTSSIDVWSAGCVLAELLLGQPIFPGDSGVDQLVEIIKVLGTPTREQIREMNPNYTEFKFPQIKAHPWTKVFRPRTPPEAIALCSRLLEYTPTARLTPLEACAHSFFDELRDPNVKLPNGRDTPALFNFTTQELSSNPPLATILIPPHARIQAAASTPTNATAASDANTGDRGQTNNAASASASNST
Method in brief: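 Radiometric filter-binding kinase assay, buffer pH 7.5 with 10 mM MgCl2 and 1% DMSO. Compound tested at a single 1.0 μM, preincubated 20 min at 25 °C. Reaction started with ATP/[γ-33P]ATP at 10 μM final, run 120 min at 25 °C. Remaining % enzyme activity reported, n=2.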

CDK3/Cyclin E = CDK3/Cyclin E (Homo sapiens, UniProt Q00526); assay: Inhibition of CDK3/Cyclin E (unknown origin) preincubated for 20 mins followed by ATP addition and measured after 120 mins in presence of [33P-gamma] ATP by hotspot kinase assay; format: protein-complex assay; method in brief: as §1
A-375 = assay: Antiproliferative activity against human A-375 cells assessed as inhibition of cell growth incubated for 72 hrs by Celltiter-Glo luminescent assay; format: functional, cell-based; conditions: A-375, 72 h; method in brief: as §2
[4] = Cmax in ICR mouse at 30 mg/kg, po measured up to 24 hrs by LC-MS/MS analysis; format: ADME, organism-based; set-up: route oral, dose 30 mg/kg, time <=24; conditions: in vivo
Method in brief: (§3)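 Male ICR mice (25.1–28.8 g, n=9), fasted overnight (12 h), single oral gavage 30 mg/kg as 3 mg/mL in 0.5% CMC-Na with 0.2% Tween 80. Venous blood drawn into EDTA-K2 at 0, 0.25, 0.5, 1, 2, 4, 8, 24 h. Plasma protein-precipitated with ACN and run on LC-MS/MS (C18, formic acid/ACN). Noncompartmental parameters taken from composite mean concentration-time data.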

[5] = target: Voltage-gated inwardly rectifying potassium channel KCNH2 (Homo sapiens, UniProt Q12809); assay: Inhibition of fluorescently labeled tracer binding to human ERG by competitive binding assay
Chain of Voltage-gated inwardly rectifying potassium channel KCNH2 (Q12809 whole entry): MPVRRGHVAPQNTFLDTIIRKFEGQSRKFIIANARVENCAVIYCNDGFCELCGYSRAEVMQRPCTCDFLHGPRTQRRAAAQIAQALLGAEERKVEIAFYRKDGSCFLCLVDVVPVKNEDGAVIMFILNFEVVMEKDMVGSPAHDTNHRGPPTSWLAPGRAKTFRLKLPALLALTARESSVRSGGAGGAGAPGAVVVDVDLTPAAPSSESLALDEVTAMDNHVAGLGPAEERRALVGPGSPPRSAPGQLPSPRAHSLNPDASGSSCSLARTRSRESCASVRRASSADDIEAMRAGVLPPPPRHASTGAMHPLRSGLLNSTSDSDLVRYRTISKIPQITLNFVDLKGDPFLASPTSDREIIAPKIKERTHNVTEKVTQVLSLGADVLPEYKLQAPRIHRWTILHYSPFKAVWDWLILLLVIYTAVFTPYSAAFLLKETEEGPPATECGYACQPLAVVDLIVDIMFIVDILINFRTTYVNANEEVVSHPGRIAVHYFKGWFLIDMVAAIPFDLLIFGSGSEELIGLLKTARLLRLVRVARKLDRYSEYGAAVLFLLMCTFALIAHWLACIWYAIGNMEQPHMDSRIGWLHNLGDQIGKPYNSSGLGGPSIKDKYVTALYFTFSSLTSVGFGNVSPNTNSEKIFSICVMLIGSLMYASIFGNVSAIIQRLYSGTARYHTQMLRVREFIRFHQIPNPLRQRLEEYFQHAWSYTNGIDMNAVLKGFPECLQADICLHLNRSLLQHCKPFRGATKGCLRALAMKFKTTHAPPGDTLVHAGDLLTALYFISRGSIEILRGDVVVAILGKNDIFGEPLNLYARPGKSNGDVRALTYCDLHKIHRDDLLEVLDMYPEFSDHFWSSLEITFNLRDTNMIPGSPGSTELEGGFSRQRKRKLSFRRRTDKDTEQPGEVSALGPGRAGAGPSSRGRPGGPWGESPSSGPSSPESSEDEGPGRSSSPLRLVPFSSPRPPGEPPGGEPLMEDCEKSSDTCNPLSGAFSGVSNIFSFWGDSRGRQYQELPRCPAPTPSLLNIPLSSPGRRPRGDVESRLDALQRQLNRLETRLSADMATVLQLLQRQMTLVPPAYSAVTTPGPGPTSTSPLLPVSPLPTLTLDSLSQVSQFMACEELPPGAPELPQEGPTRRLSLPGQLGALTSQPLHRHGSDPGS
Method in brief: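 Fluorescent tracer competition assay against a membrane preparation containing hERG.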

[6] = Tmax in ICR mouse at 30 mg/kg, po measured up to 24 hrs by LC-MS/MS analysis; format: ADME, organism-based; conditions: in vivo; method in brief: as §3
HepG2 = assay: Antiproliferative activity against human HepG2 cells assessed as inhibition of cell growth incubated for 72 hrs by Celltiter-Glo luminescent assay; format: functional, cell-based; conditions: HepG2, 72 h; method in brief: as §2
[7] = Oral bioavailability in ICR mouse at 30 mg/kg measured up to 24 hrs by LC-MS/MS analysis; format: ADME, organism-based; conditions: in vivo
Method in brief: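 ICR mice (9 per route) received 30 mg/kg p.o. or 2.0 mg/kg i.v. Plasma was sampled to 24 h and analysed by LC-MS/MS. F (%) = AUC0-∞(oral)/AUC0-∞(iv) × dose(iv)/dose(oral) × 100.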

MV4-11 = assay: Antitumor activity against human MV4-11 cells xenografted in iv dosed BALB/c nude mouse assessed as tumor growth inhibition administered once daily for 21 days and measured twice per week by vernier caliper method; format: functional, organism-based; conditions: dose 10-40 mg/kg, time 21.0 day
[8] = target: Cyclin-dependent kinase 1/cyclin B1 (Homo sapiens, UniProt P06493); assay: Inhibition of CDK1/Cyclin B (unknown origin) preincubated for 20 mins followed by ATP addition and measured after 120 mins in presence of [33P-gamma] ATP by hotspot kinase assay; format: protein-complex assay; method in brief: as §1
Chain of Cyclin-dependent kinase 1/cyclin B1 (P06493 whole entry): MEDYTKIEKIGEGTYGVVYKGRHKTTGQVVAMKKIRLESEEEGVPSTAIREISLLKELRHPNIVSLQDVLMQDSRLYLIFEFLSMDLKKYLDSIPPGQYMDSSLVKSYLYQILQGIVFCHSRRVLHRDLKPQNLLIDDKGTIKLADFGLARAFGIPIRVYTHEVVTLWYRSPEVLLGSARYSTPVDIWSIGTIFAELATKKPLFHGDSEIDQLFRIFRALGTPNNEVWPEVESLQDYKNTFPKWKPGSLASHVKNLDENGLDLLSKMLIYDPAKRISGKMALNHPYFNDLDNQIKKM
Chain of Cyclin-dependent kinase 1/cyclin B1 (P14635 whole entry, further chain): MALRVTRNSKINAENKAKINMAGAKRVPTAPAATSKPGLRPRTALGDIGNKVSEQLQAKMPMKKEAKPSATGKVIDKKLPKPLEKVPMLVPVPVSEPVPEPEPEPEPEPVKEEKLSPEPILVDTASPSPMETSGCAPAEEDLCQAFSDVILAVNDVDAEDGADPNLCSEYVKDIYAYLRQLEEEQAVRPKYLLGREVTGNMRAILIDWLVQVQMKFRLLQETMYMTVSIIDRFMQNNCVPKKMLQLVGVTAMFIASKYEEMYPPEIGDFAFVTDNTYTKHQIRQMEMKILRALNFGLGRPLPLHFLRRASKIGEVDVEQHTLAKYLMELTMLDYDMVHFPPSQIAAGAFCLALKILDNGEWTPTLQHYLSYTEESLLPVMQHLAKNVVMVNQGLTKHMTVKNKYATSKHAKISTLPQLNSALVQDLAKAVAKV

[9] = Metabolic stability in monkey liver microsomes assessed as intrinsic clearance at 1 uM incubated up to 60 mins in presence of NADPH by LC-MS/MS analysis; format: ADME, Macaca mulatta, Microsome; conditions: rhesus monkey, read-out: CLH
Method in brief: (§4)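 Liver microsomes (0.5 mg/mL) incubated at 37 °C with compound at 1.0 μM final, 3 mM MgCl2 and 1 mM NADPH in 100 mM PBS pH 7.4. Samples taken at 0, 5, 15, 30, 60 min; remaining parent measured by LC-MS/MS. k = −slope, T1/2 = 0.693/k, CLint = k/microsomal protein concentration. Midazolam served as control.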

[10] = target: Cyclin-C/Cyclin-dependent kinase 19 (Homo sapiens, UniProt Q9BWU1); assay: Inhibition of CDK19/Cyclin C (unknown origin) preincubated for 20 mins followed by ATP addition and measured after 120 mins in presence of [33P-gamma] ATP by hotspot kinase assay; format: protein-complex assay; method in brief: as §1
Chain of Cyclin-C/Cyclin-dependent kinase 19 (Q9BWU1 whole entry): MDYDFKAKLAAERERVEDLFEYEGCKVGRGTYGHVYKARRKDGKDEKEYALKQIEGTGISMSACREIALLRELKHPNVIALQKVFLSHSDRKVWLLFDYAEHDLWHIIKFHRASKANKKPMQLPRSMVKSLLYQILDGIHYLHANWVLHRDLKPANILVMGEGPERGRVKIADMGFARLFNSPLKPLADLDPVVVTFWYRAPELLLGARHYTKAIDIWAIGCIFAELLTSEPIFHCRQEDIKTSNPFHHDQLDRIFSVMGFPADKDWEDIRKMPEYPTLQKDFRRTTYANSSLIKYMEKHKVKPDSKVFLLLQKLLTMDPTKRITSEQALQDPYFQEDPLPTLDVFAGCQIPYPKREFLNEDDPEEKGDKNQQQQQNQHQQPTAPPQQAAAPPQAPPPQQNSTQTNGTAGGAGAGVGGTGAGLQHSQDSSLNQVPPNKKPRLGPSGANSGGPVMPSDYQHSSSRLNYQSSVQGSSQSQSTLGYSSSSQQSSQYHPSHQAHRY
Chain of Cyclin-C/Cyclin-dependent kinase 19 (P24863 whole entry, further chain): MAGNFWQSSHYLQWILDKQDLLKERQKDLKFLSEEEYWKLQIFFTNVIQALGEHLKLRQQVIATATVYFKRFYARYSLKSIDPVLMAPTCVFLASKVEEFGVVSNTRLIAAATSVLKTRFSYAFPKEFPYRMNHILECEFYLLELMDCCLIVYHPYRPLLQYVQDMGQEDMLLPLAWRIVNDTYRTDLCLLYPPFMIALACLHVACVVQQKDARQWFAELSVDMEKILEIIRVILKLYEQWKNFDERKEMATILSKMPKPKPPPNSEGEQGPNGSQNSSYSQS

[11] = Metabolic stability in human liver microsomes assessed as half life at 1 uM incubated up to 60 mins in presence of NADPH by LC-MS/MS analysis; format: ADME, Microsome; method in brief: as §4
CDK8/Cyclin C = CDK8/Cyclin C (Homo sapiens, UniProt P49336); assay: Inhibition of CDK8/Cyclin C (unknown origin) preincubated for 20 mins followed by ATP addition and measured after 120 mins in presence of [33P-gamma] ATP by hotspot kinase assay; format: protein-complex assay; method in brief: as §1
Chain of CDK8/Cyclin C (P49336 whole entry): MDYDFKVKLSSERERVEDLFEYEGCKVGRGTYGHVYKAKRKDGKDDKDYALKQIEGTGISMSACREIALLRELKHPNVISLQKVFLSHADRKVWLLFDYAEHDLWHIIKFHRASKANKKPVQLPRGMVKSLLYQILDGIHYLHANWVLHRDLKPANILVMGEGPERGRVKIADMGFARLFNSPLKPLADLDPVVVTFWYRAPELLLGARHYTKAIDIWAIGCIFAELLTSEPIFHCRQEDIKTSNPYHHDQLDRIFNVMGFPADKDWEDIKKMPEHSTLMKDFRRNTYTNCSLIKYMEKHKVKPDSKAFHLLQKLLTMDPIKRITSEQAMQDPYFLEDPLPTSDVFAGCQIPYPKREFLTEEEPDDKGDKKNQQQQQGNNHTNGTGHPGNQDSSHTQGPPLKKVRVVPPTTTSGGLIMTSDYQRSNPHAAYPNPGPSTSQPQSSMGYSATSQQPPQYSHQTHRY
Chain of CDK8/Cyclin C (P24863 whole entry, further chain): as the sequence (P24863 whole entry, further chain) above

[12] = AUC (0 to infinity) in ICR mouse at 2 mg/kg, iv measured up to 24 hrs by LC-MS/MS analysis; format: ADME, organism-based; set-up: route intravenous, dose 2 mg/kg, time <=24; conditions: in vivo

COc1cc(F)ccc1-c1nc(Nc2ccc3c(N4CCOCC4)c(C(C)=O)c(=O)oc3c2)ncc1F
Activity [1]: Non-Toxic | IC50 [2]: 16.6 µM | IC50 (NCI-N87): 600 nM | IC50 (CDK2/Cyclin A2): 320 nM | IC50 (NCI-H460): 640 nM | Activity [3]: < 10% | IC50 (CDK3/Cyclin E): 1510 nM | IC50 (A-375): 90 nM | Cmax [4]: 665 ng/mL | IC50 [5]: 10.1 µM | Tmax [6]: 15 min | IC50 (HepG2): 100 nM | bioavailability [7]: 14.3% | Activity (MV4-11): Dose-dependent effect | IC50 [8]: 1950 nM | microsomal CLint at 1 µM [9]: 57.3 µL/min/mg | IC50 [10]: 15.5 µM | half-life at 1 µM [11]: 35.7 min | IC50 (CDK8/Cyclin C): 6.5 µM | AUC(0-inf) [12]: 561 ng·h/mL
